Tests used:
[1] = tested on: HL-60; test: Cytotoxicity against human HL60 cells after 72 hrs; type: functional, cell-based; conditions: HL-60, 72 h
How it was run: (§1)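 KB, HT29, A549 and HL60 lines were sourced from ATCC, with Taxotere as the reference compound. IC50 is the concentration that reduced cell growth by 50%, reported as the mean of duplicate experiments.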

[2] = tested on: KB; test: Cytotoxicity against human KB cells after 72 hrs; type: functional, cell-based; how it was run: as §1
[3] = tested on: HT-29; test: Cytotoxicity against human HT-29 cells after 72 hrs; type: functional, cell-based; conditions: HT-29, 72 h; how it was run: as §1
[4] = tested on: A549; test: Cytotoxicity against human A549 cells after 72 hrs; type: functional, cell-based; conditions: A549, 72 h; how it was run: as §1
[5] = tested on: K562; test: Cell cycle arrest in human K562 cells assessed as accumulation at G2/M phase at 4 uM after 24 hrs using propidium iodide staining by flow cytometry (reference value: 12.1%); type: functional
[6] = tested on: K562; test: Cell cycle arrest in human K562 cells assessed as accumulation at S phase at 4 uM after 24 hrs using propidium iodide staining by flow cytometry (reference value: 56.7%); type: functional
[7] = tested on: K562; test: Cell cycle arrest in human K562 cells assessed as accumulation at G0/G1 phase at 4 uM after 24 hrs using propidium iodide staining by flow cytometry (reference value: 30.1%); type: functional

Structure (SMILES)	IC50 [1] [µM]	IC50 [2] [µM]	IC50 [3] [µM]	IC50 [4] [µM]	Activity [5] [%]	Activity [6] [%]	Activity [7] [%]
CC(=O)O[C@@]12CO[C@@H]1C[C@H](O)[C@@]1(C)C(=O)[C@H](O)C3=C(C)[C@@H](OC(=O)[C@H](O)[C@@H](NC(=O)OC(C)(C)C)c4ccccc4)C[C@@](O)([C@@H](OC(=O)c4ccccc4)[C@H]21)C3(C)C [DOCETAXEL]	0.52	0.29	0.92	0.37			
C=C1C(=O)[C@]23CC[C@@H](C(=C)C)[C@]4(C)CCC(=O)O[C@@]42C[C@H]1C[C@@H]3OC(C)=O [CROTOBARIN]	0.56	2.5	2.1	0.79	56.5	25.7	12.3
C=C1C(=O)[C@@]23CC[C@@H]1C[C@@]21OC(=O)CC[C@@]1(C)[C@H](C(=C)C)CC3 [CROTOGOUDIN]	0.49	1.5	1.9	0.54	33.6	31.8	22.2

From ChEMBL document CHEMBL1268865, “Cytotoxic 3,4-seco-Atisane Diterpenoids from Croton barorum and Croton goudotii” (J Nat Prod, 2010)
